Assay results reported in ChEMBL document CHEMBL1124012, “Synthesis of sulfur-containing analogues of bestatin. Inhibition of aminopeptidases by alpha-thiolbestatin analogues” (J Med Chem, 1988).

Columns and labels:
Aminopeptidase N = molecular target: T1, Aminopeptidase N (Sus scrofa, UniProt P15145); experiment: Inhibitory activity against Aminopeptidase M
T1 sequence (P15145 whole entry): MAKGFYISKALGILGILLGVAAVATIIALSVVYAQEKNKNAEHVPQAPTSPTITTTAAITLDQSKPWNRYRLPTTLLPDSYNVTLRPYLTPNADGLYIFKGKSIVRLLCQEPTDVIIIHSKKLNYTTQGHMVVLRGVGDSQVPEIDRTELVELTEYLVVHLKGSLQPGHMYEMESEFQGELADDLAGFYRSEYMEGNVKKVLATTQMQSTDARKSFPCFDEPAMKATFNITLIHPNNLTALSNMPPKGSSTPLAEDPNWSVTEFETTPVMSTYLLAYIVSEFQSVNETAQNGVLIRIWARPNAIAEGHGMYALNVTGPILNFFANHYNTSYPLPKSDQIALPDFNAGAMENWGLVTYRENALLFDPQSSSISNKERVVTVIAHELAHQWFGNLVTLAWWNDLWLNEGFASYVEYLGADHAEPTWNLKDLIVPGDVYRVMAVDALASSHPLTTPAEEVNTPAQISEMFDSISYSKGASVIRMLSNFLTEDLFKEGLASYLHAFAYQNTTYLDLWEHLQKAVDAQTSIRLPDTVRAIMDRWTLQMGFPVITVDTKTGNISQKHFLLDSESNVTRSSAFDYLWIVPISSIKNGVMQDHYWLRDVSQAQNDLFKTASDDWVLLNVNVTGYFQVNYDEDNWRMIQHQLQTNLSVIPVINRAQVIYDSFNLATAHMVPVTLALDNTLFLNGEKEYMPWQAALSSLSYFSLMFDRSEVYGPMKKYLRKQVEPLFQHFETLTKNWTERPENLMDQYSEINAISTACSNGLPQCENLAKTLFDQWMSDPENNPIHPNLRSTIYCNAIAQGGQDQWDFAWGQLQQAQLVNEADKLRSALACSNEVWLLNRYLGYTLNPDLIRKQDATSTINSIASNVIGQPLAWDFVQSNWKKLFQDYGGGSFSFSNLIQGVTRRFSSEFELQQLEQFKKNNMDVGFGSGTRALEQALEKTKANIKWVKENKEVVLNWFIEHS

Aminopeptidase B = molecular target: T2, Aminopeptidase B (Rattus norvegicus, UniProt O09175); experiment: Inhibitory activity against aminopeptidase B
T2 sequence (O09175 whole entry): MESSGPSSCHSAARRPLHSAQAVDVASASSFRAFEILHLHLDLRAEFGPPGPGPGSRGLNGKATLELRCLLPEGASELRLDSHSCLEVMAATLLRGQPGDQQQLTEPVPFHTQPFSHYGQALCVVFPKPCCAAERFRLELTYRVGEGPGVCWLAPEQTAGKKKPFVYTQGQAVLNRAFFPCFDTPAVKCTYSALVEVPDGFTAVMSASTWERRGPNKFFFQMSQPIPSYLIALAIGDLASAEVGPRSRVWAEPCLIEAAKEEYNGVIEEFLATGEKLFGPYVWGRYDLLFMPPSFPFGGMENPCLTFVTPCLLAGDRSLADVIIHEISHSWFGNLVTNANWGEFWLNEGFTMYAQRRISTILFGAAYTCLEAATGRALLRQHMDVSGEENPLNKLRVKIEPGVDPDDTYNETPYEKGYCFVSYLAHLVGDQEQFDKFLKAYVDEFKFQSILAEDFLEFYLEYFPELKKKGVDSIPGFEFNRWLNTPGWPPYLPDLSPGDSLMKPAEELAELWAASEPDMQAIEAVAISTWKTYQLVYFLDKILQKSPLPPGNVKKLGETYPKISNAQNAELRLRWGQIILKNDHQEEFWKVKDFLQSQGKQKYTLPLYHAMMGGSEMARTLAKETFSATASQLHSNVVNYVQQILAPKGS
Method in brief: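 Aminopeptidase B at an estimated 4.6 nM, diluted 10-fold for tight binders, in 0.1 M PIPES pH 7.0 with 0.2 M NaCl and 1 mM DTT, 25 °C. Substrate was L-arginine p-nitroanilide, used near Km, with hydrolysis read at 405 nm. Where slow binding appeared, enzyme and inhibitor were preincubated 10–20 min before substrate was added.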

Cytosol aminopeptidase = Cytosol aminopeptidase (Homo sapiens, UniProt P28838); experiment: Inhibitory activity against Leucine aminopeptidase; design: species or system Streptomyces olivoreticuli
Cytosol aminopeptidase, sequence (P28838 whole entry): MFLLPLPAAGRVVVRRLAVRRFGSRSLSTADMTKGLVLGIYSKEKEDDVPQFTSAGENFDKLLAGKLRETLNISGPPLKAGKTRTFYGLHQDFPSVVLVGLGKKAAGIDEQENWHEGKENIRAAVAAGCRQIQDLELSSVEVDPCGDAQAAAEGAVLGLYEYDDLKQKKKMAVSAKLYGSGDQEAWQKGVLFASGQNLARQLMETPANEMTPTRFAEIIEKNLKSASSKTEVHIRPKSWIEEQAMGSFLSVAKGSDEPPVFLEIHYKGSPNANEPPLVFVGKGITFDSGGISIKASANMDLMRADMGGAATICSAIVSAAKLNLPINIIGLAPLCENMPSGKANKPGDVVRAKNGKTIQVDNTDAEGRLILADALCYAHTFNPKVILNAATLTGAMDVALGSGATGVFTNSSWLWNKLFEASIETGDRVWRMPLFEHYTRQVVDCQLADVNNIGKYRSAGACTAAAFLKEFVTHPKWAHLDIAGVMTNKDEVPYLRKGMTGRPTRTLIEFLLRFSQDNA
Method in brief: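 Cytosolic leucine aminopeptidase, converted to Zn/Mg form by 4 h at 37 °C in 10 mM HEPES pH 8.0 with 5 mM MgSO4 and 1 M KCl. Assayed at 25 °C in 0.1 M Tris pH 8.5 with 5 mM MgCl2, enzyme 5 nM (1 nM for very tight binders).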

CC(C)C[C@H](NC(=O)[C@@H](S)[C@H](N)Cc1ccccc1)C(=O)O [listing 1 of 2 here]
Ki (Aminopeptidase N): 9.1 µM
Ki (Aminopeptidase B): 0.0064 µM
Ki (Cytosol aminopeptidase): 1 µM

CC(C)C[C@H](NC(=O)[C@@H](S)[C@H](N)Cc1ccccc1)C(=O)O [listing 2 of 2 here]
Ki (Aminopeptidase N): 4.4 µM
Ki (Aminopeptidase B): 0.0046 µM
Ki (Cytosol aminopeptidase): 0.55 µM

CC(C)CCNC(=O)[C@@H](O)[C@H](N)Cc1ccccc1
Ki (Aminopeptidase N): 20 µM
Ki (Aminopeptidase B): 39 µM
Ki (Cytosol aminopeptidase): 0.51 µM

CC(C)CC/N=C(\S)[C@@H](O)[C@H](N)Cc1ccccc1
Ki (Aminopeptidase N): 703 µM
Ki (Aminopeptidase B): > 1000 µM
Ki (Cytosol aminopeptidase): 4.4 µM

COC(=O)C(S)[C@H](N)Cc1ccccc1 (some centres undefined)
Ki (Aminopeptidase N): 307 µM
Ki (Aminopeptidase B): 159 µM
Ki (Cytosol aminopeptidase): 300 µM

NCCCC[C@@H](N)CS
Ki (Aminopeptidase N): 0.11 µM
Ki (Aminopeptidase B): 0.00091 µM
Ki (Cytosol aminopeptidase): > 1000 µM

CC(C)C[C@H](N)C(C)O (some centres undefined)
Ki (Aminopeptidase N): 355 µM
Ki (Aminopeptidase B): > 200 µM
Ki (Cytosol aminopeptidase): 507 µM

COC(=O)C(O)[C@H](N)Cc1ccccc1 (some centres undefined)
Ki (Aminopeptidase N): 1000 µM
Ki (Aminopeptidase B): > 1000 µM
Ki (Cytosol aminopeptidase): 33 µM

CC(C)C[C@H](/N=C(\S)[C@@H](O)[C@H](N)Cc1ccccc1)C(=O)O
Ki (Aminopeptidase N): 40.3 µM
Ki (Aminopeptidase B): 2.4 µM
Ki (Cytosol aminopeptidase): 0.33 µM

NCCCC[C@@H](N)CO
Ki (Aminopeptidase B): 100 µM

CC(C)CCNC(=O)[C@H](S)[C@@H](N)Cc1ccccc1
Ki (Aminopeptidase N): 32 µM
Ki (Aminopeptidase B): 35.7 µM
Ki (Cytosol aminopeptidase): 26 µM

CC(C)CCNC(=O)[C@@H](S)[C@H](N)Cc1ccccc1
Ki (Aminopeptidase N): 4.9 µM
Ki (Aminopeptidase B): 4 µM
Ki (Cytosol aminopeptidase): 16.7 µM

CC(C)C[C@@H](N)CS
Ki (Aminopeptidase N): 0.02 µM
Ki (Aminopeptidase B): 0.13 µM
Ki (Cytosol aminopeptidase): 450 µM

CC(C)C[C@H](N)C(C)S (some centres undefined)
Ki (Aminopeptidase N): 6 µM
Ki (Aminopeptidase B): 7 µM
Ki (Cytosol aminopeptidase): > 500 µM

CC(C)C[C@@H](N)CO
Ki (Aminopeptidase N): > 1000 µM
Ki (Aminopeptidase B): > 1000 µM
Ki (Cytosol aminopeptidase): > 1000 µM

CC(C)C[C@H](NC(=O)[C@@H](O)[C@H](N)Cc1ccccc1)C(=O)O [UBENIMEX]
Ki (Aminopeptidase B): 0.06 µM
